Experimental data gathered from unrelated publications.
Each line is one published result; the experiments were not run side by side.
Target: Cannabinoid receptor 2 (CNR2, Homo sapiens, UniProt P34972)

The Emax of `CCOC(=O)C(CC)(CCCSCCOCCOCCNc1ccc([N+](=O)[O-])c2nonc12)NC(=O)c1ccc(C2CC2)c(Cc2ccc(F)cc2)n1` (racemic) is reported as 100% (cAMP; agonist).
For `COCc1c(-c2cc3cc(C)cc(OC)c3s2)c2c(N)ncnn2c1CN1CCNC(=O)C1`, the inhibition was 2% (ligand displacement; radioligand; 10 µM).
`CN(CCN1CCC(OC(=O)Nc2ccccc2-c2ccccc2)CC1)C(=O)c1ccc(CN2CCC(C(N)=O)CC2)cc1` has an inhibition of -2% (ligand displacement; radioligand; 1 µM).
`CCOC(=O)C(CC)(CCCSCCOCCOCCOCCOCCNC(=O)OC(C)(C)C)NC(=O)c1ccc(C2CC2)c(Cc2ccc(F)cc2)n1` (centres unmarked) has an Emax of 91% (cAMP; agonist).
With `Clc1ccc2c(C3CCN(CCc4c[nH]c5ccccc45)CC3)c[nH]c2c1` the inhibition was 11% (ligand displacement; radioligand; 10 µM).
For `COc1cccc2c(C(=O)c3cccc4ccccc34)cn(CCN3CCOCC3)c12`, the inhibition was 100% (ligand displacement; radioligand; 1 µM; cell membranes).
The inhibition of `COc1ccc(S(=O)(=O)N2CCCCC2)cc1C` is reported as less than 30% (ligand displacement; radioligand; 10 µM).
With `O=C(Nc1cccnn1)N1CCN([C@@H]2CCOc3cc(C(F)(F)F)ccc32)CC1` the inhibition was 23% (ligand displacement; 20 µM).
